# Measured values: ChEMBL document CHEMBL2331427, “Synthesis and biological evaluation of thieno [2',3':4,5]pyrimido[1,2-b][1,2,4]triazines and thieno[2,3-d][1,2,4]triazolo[1,5-a]pyrimidines as anti-inflammatory and analgesic agents” (Eur J Med Chem, 2013)
# Key:
# Rattus norvegicus [1] = assay: Analgesic activity in albino rat assessed as increase in tail withdrawal latency at 20 mg/kg, po after 4 hrs relative to control; format: functional
# How it was run: (§1)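 Male albino rats, 120-150 g, five per group, free access to food and water. Compounds given orally at 20 mg/kg; control group kept, diclofenac Na reference at 20 mg/kg po. Tail withdrawal after immersion in 55 °C water. Reaction time read at 1, 2 and 4 h. Reported as mean ± S.E. and as % increase over basal values. ANOVA with Student-Newman-Keuls, P < 0.05.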
# Rattus norvegicus [2] = assay: Analgesic activity in albino rat assessed as increase in tail withdrawal latency at 20 mg/kg, po after 2 hrs relative to control; format: functional; how it was run: as §1
# Rattus norvegicus [3] = assay: Analgesic activity in albino rat assessed as increase in tail withdrawal latency at 20 mg/kg, po after 1 hr relative to control; format: functional; how it was run: as §1
# [4] = Acute toxicity in po dosed rat assessed as mortality after 24 hrs; format: organism-based; details: in vivo, read-out: ALD50
# How it was run: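 Male rats, 180-200 g, groups of five, fasted 24 h before dosing. Compounds given orally at graded doses of 0.1-0.3 g/kg body weight. Mortality at each dose level recorded after 24 h to estimate approximate acute lethal dose (ALD50).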
# Rattus norvegicus [5] = assay: Ulcerogenic activity in albino rat assessed as appearance of hyperemia at 300 mg/kg, po bid administered for 3 days measured after 6 hrs post last dose relative to control; format: toxicity, organism-based; design: dose 300 mg/kg, route oral; details: in vivo
# How it was run: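 Rats received 300 mg/kg per day orally as two equal doses at 0 and 12 h for three successive days, with water ad libitum. Controls received 1% gum acacia orally. Animals were killed with diethyl ether 6 h after the last dose. Stomachs were removed and inspected grossly for hyperemia and ulceration. Diclofenac Na served as reference.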
# Rattus norvegicus [6] = assay: Antiinflammatory activity in albino rat assessed as inhibition of formalin-induced paw edema at 20 mg/kg, po qd administered 7 days measured on day 8 post formalin challenge by plethysmometric analysis relative to control; format: functional
# How it was run: (§2)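 Sub-acute model in rats. Compounds given orally at 20 mg/kg daily for 7 consecutive days. 2% formalin (0.1 ml) injected subplantar into left hind paw under light ether anaesthesia 1 h after the day-1 dose, with a second injection on day 3. Paw volume measured plethysmographically on days 1 and 8. Inhibition calculated versus control.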
# Rattus norvegicus [7] = assay: Antiinflammatory activity in albino rat assessed as inhibition of formalin-induced paw edema at 20 mg/kg, po qd administered 7 days measured on day 1 post formalin challenge by plethysmometric analysis relative to control; format: functional; how it was run: as §2
# Rattus norvegicus [8] = assay: Antiinflammatory activity in po dosed albino rat assessed as inhibition of formalin-induced paw edema administered 1 hr prior to formalin challenge measured after 2 hrs by plethysmometric analysis; format: functional
# How it was run: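 Male albino rats, 180-200 g, groups of five, dosed orally at 5, 10, 20, 40 and 50 mg/kg. After 1 h, 2% formalin (0.1 ml) injected subplantar into left hind paw. Paw edema inhibition measured plethysmometrically 2 h after formalin injection. ED50 derived from these doses.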
# Rattus norvegicus [9] = assay: Antiinflammatory activity in albino rat assessed as inhibition of formalin-induced paw edema at 20 mg/kg, po administered 1 hr prior to formalin challenge measured after 4 hrs by plethysmometric analysis relative to control; format: functional
# How it was run: (§3)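 Male albino rats, 180-200 g, five per group. Test compounds given orally at 20 mg/kg; diclofenac Na reference at 20 mg/kg po. After 1 h, 2% formalin (0.1 ml) injected subplantar into left hind paw under light ether anaesthesia. Paw volume read by water plethysmometer at 0, 1, 2 and 4 h. % inhibition of edema increase (Vt−Vo) calculated versus control; mean ± S.E.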
# Rattus norvegicus [10] = assay: Antiinflammatory activity in albino rat assessed as inhibition of formalin-induced paw edema at 20 mg/kg, po administered 1 hr prior to formalin challenge measured after 2 hrs by plethysmometric analysis relative to control; format: functional; how it was run: as §3
# Rattus norvegicus [11] = assay: Antiinflammatory activity in albino rat assessed as inhibition of formalin-induced paw edema at 20 mg/kg, po administered 1 hr prior to formalin challenge measured after 1 hr by plethysmometric analysis relative to control; format: functional; how it was run: as §3
SMILES,Activity (Rattus norvegicus [1]) [%],Activity (Rattus norvegicus [2]) [%],Activity (Rattus norvegicus [3]) [%],LD50 at 24 h [4] [mg/kg],Activity (Rattus norvegicus [5]),inhibition in vivo at 20 mg/kg (Rattus norvegicus [6]) [%],inhibition in vivo at 20 mg/kg (Rattus norvegicus [7]) [%],ED50 (Rattus norvegicus [8]) [mg/kg],inhibition in vivo at 20 mg/kg (Rattus norvegicus [9]) [%],inhibition in vivo at 20 mg/kg (Rattus norvegicus [10]) [%],inhibition in vivo at 20 mg/kg (Rattus norvegicus [11]) [%]
COc1ccc(NC(=O)Cc2nn3c(=O)c4c(C)c(C)sc4nc3[nH]2)cc1,42,35,14,> 300,Non-toxic,38,41,18.4,43,40,47
Cc1sc2nc3[nH]c(Nc4ccccc4)nn3c(=O)c2c1C,26,17,5,–,–,20,36,–,25,12,9
Cc1nn2c(=O)c3c(C)c(C)sc3nc2[nH]1,54,40,30,> 300,Non-toxic,31,44,23.4,52,43,38
O=C([O-])Cc1ccccc1Nc1c(Cl)cccc1Cl.[Na+] [DICLOFENAC SODIUM],56,–,30,–,20%,40,44,25.1,52,–,38
Cc1ccc(-c2cnc3nc4sc(C)c(C)c4c(=O)n3n2)cc1,29,25,13,–,–,22,25,–,27,28,21
Cc1sc2nc3ncc(-c4ccc(Cl)cc4)nn3c(=O)c2c1C,23,11,6,–,–,18,36,–,20,12,14
Cc1sc2nc3[nH]c(CC(=O)Nc4ccc(Cl)cc4)nn3c(=O)c2c1C,40,32,28,–,–,38,36,–,29,28,33
Cc1sc2nc3[nH]c(=S)[nH]n3c(=O)c2c1C,39,35,27,> 300,20%,40,47,27.5,27,43,42
Cc1sc2nc3[nH]c(CC(=O)Nc4ccccc4)nn3c(=O)c2c1C,51,36,21,> 300,20%,37,50,26.1,40,37,42
Cc1sc2nc3[nH]c(CC#N)nn3c(=O)c2c1C,64,53,41,> 300,20%,38,47,29,36,25,42
Cc1sc2nc3[nH]c(Nc4ccc(Cl)cc4)nn3c(=O)c2c1C,54,40,26,–,–,24,36,–,11,6,9
Cc1sc2nc3ncc(-c4ccc(Br)cc4)nn3c(=O)c2c1C,28,24,13,–,–,25,33,–,27,5,13
CCOC(=O)Cc1nn2c(=O)c3c(C)c(C)sc3nc2[nH]1,62,47,19,> 300,20%,40,47,28.1,56,53,47
Cc1ccc(Nc2nn3c(=O)c4c(C)c(C)sc4nc3[nH]2)cc1,44,31,23,–,–,24,33,–,18,5,21
Cc1sc2nc3ncc(-c4ccccc4)nn3c(=O)c2c1C,50,34,17,–,–,38,38,–,34,28,14
